Measured values reported in ChEMBL document CHEMBL3603779, “Identification and Optimization of Benzimidazole Sulfonamides as Orally Bioavailable Sphingosine 1-Phosphate Receptor 1 Antagonists with in Vivo Activity” (J Med Chem, 2015).
Converted amounts (≈) assume the structure as drawn. The source made the active and inactive calls. No cut-off for these calls is given here.

What was measured:
[1] = target: T1, Cytochrome P450 3A5 (Homo sapiens, UniProt P20815); test: Induction of CYP3A5 activation in human hepatocytes at 10 uM incubated for 48 hrs using testosterone substrate relative to rifampicin; type: ADME, cell-based, Hepatocyte
T1 sequence (P20815 whole entry): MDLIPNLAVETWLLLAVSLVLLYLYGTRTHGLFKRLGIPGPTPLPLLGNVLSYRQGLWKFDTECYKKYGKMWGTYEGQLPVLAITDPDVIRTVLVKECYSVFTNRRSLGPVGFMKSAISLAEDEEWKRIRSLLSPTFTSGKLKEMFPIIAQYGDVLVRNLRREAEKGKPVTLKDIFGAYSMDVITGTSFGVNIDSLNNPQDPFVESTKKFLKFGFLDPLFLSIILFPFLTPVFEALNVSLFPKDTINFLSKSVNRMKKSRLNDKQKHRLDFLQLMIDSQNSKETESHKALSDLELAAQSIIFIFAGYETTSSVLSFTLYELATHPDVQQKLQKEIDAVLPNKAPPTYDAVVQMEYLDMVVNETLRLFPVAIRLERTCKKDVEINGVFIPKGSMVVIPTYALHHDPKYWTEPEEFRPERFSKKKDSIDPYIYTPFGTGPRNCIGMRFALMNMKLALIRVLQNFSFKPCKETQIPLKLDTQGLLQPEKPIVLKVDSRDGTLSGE
Outline: (§1)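 Human hepatocyte CYP3A induction, testosterone probe with 6-β-hydroxytestosterone as marker; activity expressed as % of the rifampicin response; hepatocytes from two donors tested.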

[2] = Intrinsic clearance in mouse hepatocytes assessed per 10^6 cells at 1 uM after 0.5 to 120 mins by LCMS/MS method; type: ADME, cell-based, Hepatocyte; settings: read-out: CLH
[3] = target: T2, Cytochrome P450 3A4 (Homo sapiens, UniProt P08684); test: Inhibition of CYP3A4 in human liver microsomes incubated for 5 mins in presence of NADPH and specific substrates by LC/MS/MS method; type: ADME
T2 sequence (P08684 whole entry): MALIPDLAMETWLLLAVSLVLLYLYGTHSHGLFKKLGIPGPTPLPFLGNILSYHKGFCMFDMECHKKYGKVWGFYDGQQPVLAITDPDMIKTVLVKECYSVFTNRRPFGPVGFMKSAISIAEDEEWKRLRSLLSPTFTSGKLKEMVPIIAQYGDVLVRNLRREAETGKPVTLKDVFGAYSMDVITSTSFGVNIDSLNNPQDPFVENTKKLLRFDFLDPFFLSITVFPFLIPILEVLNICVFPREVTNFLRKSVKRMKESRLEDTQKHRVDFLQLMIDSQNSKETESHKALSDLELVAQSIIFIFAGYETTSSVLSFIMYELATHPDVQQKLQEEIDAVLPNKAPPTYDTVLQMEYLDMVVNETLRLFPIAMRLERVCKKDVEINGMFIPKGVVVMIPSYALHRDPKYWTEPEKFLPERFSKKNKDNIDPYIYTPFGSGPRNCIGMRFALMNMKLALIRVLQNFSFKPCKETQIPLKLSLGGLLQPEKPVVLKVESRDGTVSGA

[4] = target: Cytochrome P450 2C19 (Homo sapiens, UniProt P33261); test: Inhibition of CYP2C19 in human liver microsomes incubated for 5 mins in presence of NADPH and specific substrates by LC/MS/MS method; type: ADME
Chain of Cytochrome P450 2C19 (P33261 whole entry): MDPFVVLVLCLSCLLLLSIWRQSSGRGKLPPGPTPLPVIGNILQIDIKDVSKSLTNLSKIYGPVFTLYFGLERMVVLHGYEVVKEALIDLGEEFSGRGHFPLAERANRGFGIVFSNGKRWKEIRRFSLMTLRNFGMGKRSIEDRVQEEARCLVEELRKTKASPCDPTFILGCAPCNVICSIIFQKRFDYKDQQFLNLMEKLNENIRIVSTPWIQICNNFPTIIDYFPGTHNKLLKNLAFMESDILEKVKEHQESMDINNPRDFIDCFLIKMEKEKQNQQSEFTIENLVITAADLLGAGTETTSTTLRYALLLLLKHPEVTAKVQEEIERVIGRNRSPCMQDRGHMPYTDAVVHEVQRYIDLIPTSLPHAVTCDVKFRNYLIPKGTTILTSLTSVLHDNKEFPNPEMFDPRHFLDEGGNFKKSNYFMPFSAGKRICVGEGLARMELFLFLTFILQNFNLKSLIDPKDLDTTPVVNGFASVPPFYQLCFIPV

[5] = Cmax in Han Wistar rat at 10 mg/kg, po by LCMS/MS method; type: ADME, organism-based; set-up: dose 10 mg/kg, route oral; settings: in vivo
[6] = target: Cytochrome P450 2C9 (Homo sapiens, UniProt P11712); test: Inhibition of CYP2C9 in human liver microsomes incubated for 5 mins in presence of NADPH and specific substrates by LC/MS/MS method; type: ADME
Chain of Cytochrome P450 2C9 (P11712 whole entry): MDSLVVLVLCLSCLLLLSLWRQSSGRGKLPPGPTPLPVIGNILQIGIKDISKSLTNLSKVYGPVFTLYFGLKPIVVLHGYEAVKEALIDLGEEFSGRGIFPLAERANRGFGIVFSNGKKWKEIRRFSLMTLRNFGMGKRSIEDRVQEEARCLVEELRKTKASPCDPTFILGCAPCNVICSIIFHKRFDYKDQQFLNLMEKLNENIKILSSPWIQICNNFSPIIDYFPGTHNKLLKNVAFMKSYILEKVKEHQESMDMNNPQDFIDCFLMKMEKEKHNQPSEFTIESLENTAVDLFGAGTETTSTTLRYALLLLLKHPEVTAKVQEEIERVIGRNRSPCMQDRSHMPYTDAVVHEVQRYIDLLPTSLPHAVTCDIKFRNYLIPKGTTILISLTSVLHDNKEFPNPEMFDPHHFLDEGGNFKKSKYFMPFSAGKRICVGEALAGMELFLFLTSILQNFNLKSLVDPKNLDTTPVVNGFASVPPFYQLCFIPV

[7] = Lipophilicity, log D of the compound at pH 7.4; type: physicochemical; settings: buffer
[8] = Intrinsic clearance in human hepatocytes assessed per 10^6 cells at 1 uM after 0.5 to 120 mins by LCMS/MS method; type: ADME, cell-based, Hepatocyte; settings: read-out: CLH
[9] = target: T3, Nuclear receptor subfamily 1 group I member 2 (Homo sapiens, UniProt O75469); test: Activation of human PXR expressed in human HepG2 cells co-expressing CYP3A4 assessed as CYP3A4 activation at 10 uM by luciferase reporter gene assay relative to rifampicin; type: ADME, cell-based; settings: hepg2, 10 µM
T3 sequence (O75469 whole entry): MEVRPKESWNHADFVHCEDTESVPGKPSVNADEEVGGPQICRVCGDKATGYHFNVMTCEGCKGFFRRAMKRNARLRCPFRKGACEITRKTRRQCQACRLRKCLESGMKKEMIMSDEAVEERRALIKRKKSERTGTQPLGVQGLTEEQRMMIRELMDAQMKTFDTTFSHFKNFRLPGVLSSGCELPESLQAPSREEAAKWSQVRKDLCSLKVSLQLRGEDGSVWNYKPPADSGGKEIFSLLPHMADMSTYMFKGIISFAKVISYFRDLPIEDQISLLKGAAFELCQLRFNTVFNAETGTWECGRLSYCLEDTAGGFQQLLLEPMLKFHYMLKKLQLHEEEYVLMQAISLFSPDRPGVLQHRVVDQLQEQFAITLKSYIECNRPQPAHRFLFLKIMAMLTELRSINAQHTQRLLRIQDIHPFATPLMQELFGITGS
Outline: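 Single-concentration PXR reporter gene screen, compound at 10 μM; activation expressed as a percentage of the response to rifampicin, also at 10 μM.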

[10] = target: T2, Cytochrome P450 3A4; test: Induction of CYP3A4 activation in human hepatocytes at 10 uM incubated for 48 hrs using testosterone substrate relative to rifampicin; type: ADME, cell-based, Hepatocyte; outline: as §1
[11] = target: T1, Cytochrome P450 3A5; test: Inhibition of CYP3A5 in human liver microsomes incubated for 5 mins in presence of NADPH and specific substrates by LC/MS/MS method; type: ADME
[12] = Aqueous equilibrium solubility in pH 7.4 phosphate buffer incubated for 24 hrs by HPLC-UV and MS method; type: physicochemical
[13] = Oral bioavailability in Han Wistar rat at 10 mg/kg by LCMS/MS method; type: ADME, organism-based; settings: in vivo
[14] = Unbound fraction in human plasma at 10 uM by LCMS/MS detection based equilibrium dialysis method; type: ADME, cell-free
[15] = Intrinsic clearance in dog hepatocytes assessed per 10^6 cells at 1 uM after 0.5 to 120 mins by LCMS/MS method; type: ADME, cell-based, Canis lupus familiaris, Hepatocyte; settings: read-out: CLH
[16] = Unbound fraction in mouse plasma at 10 uM by LCMS/MS detection based equilibrium dialysis method; type: ADME, cell-free
[17] = Unbound fraction in rat plasma at 10 uM by LCMS/MS detection based equilibrium dialysis method; type: ADME, cell-free
[18] = Unbound fraction in dog plasma at 10 uM by LCMS/MS detection based equilibrium dialysis method; type: ADME, cell-free, Canis lupus familiaris
[19] = target: Sphingosine 1-phosphate receptor 1 (Homo sapiens, UniProt P21453); test: Antagonist activity against human S1P1 receptor expressed in human U2OS cells co-expressing GFP assessed as inhibition of S1P-induced receptor translocation; type: cell-based
Chain of Sphingosine 1-phosphate receptor 1 (P21453 whole entry): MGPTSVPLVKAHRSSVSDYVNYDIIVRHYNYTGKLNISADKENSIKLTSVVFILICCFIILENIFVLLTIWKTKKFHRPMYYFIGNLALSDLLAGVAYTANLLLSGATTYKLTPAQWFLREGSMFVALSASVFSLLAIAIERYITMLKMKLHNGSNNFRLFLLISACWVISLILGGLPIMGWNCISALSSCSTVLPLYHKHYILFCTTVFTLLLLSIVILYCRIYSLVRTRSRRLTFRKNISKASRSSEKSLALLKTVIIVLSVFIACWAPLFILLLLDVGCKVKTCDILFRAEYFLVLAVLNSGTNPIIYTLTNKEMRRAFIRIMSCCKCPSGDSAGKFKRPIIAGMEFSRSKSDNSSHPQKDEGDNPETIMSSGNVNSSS
Outline: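 Cellular S1P1 translocation (internalization) assay with antagonist; EC50 reported as mean of at least three separate determinations ± standard deviation.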

[20] = Intrinsic clearance in rat hepatocytes assessed per 10^6 cells at 1 uM after 0.5 to 120 mins by LCMS/MS method; type: ADME, cell-based, Hepatocyte; settings: read-out: CLH
[21] = test system: Mus musculus; test: Inhibition of FGF-S1P-stimulated angiogenesis in 129s1/SvImJ mouse assessed as reduction in hemoglobin level at 10 mg/kg, po administered once-daily for 4 days by spectrophotometry based matrigel plug angiogenesis assay; type: functional, organism-based
Outline: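 Matrigel (0.5 mL) with 2 µg/mL β-FGF and 1 µM S1P injected subcutaneously in the ventral region of female 129s1/SvImJ mice. Oral dosing at 10 mg/kg once daily on days 5-8 post-implant (5 per cohort); vehicle 0.5% HPMC, 0.1% Tween 80. Controls also include Matrigel without factors. Hemoglobin per gram of plug gel quantified.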

[22] = target: Cytochrome P450 2D6 (Homo sapiens, UniProt P10635); test: Inhibition of CYP2D6 in human liver microsomes incubated for 5 mins in presence of NADPH and specific substrates by LC/MS/MS method; type: ADME
Chain of Cytochrome P450 2D6 (P10635 whole entry): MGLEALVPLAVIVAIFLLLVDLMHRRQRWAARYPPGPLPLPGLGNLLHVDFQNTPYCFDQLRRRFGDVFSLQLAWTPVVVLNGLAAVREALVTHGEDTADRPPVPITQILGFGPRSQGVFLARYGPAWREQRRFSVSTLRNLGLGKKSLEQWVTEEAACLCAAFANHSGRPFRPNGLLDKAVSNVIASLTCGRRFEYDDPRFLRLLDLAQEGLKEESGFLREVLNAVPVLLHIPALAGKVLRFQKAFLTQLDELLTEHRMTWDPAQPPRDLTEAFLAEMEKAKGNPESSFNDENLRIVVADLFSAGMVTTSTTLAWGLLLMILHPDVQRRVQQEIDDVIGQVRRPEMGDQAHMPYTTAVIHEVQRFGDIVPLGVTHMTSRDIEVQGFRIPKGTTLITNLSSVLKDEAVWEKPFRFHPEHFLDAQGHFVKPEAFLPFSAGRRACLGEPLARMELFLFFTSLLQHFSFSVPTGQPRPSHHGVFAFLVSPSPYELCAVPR

[23] = target: T4, Cytochrome P450 1A2 (Homo sapiens, UniProt P05177); test: Inhibition of CYP1A2 in human liver microsomes incubated for 5 mins in presence of NADPH and specific substrates by LC/MS/MS method; type: ADME
T4 sequence (P05177 whole entry): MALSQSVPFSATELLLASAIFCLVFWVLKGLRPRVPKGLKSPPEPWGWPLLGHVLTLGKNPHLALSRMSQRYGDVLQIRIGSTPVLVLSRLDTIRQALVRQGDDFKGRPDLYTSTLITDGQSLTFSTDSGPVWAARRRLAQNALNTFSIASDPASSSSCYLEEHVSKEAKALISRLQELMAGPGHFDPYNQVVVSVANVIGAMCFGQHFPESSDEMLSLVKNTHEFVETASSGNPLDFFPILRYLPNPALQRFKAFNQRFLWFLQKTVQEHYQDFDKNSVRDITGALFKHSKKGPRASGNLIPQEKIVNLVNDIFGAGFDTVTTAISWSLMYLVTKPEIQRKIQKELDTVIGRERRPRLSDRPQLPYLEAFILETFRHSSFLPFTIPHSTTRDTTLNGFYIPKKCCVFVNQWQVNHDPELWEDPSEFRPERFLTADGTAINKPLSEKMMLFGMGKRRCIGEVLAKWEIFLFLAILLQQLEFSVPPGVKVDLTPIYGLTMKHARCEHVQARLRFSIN

[24] = Clearance in Han Wistar rat at 3 mg/kg, iv by LCMS/MS method; type: ADME, organism-based; settings: in vivo
[25] = target: Voltage-gated inwardly rectifying potassium channel KCNH2 (Homo sapiens, UniProt Q12809)
Chain of Voltage-gated inwardly rectifying potassium channel KCNH2 (Q12809 whole entry): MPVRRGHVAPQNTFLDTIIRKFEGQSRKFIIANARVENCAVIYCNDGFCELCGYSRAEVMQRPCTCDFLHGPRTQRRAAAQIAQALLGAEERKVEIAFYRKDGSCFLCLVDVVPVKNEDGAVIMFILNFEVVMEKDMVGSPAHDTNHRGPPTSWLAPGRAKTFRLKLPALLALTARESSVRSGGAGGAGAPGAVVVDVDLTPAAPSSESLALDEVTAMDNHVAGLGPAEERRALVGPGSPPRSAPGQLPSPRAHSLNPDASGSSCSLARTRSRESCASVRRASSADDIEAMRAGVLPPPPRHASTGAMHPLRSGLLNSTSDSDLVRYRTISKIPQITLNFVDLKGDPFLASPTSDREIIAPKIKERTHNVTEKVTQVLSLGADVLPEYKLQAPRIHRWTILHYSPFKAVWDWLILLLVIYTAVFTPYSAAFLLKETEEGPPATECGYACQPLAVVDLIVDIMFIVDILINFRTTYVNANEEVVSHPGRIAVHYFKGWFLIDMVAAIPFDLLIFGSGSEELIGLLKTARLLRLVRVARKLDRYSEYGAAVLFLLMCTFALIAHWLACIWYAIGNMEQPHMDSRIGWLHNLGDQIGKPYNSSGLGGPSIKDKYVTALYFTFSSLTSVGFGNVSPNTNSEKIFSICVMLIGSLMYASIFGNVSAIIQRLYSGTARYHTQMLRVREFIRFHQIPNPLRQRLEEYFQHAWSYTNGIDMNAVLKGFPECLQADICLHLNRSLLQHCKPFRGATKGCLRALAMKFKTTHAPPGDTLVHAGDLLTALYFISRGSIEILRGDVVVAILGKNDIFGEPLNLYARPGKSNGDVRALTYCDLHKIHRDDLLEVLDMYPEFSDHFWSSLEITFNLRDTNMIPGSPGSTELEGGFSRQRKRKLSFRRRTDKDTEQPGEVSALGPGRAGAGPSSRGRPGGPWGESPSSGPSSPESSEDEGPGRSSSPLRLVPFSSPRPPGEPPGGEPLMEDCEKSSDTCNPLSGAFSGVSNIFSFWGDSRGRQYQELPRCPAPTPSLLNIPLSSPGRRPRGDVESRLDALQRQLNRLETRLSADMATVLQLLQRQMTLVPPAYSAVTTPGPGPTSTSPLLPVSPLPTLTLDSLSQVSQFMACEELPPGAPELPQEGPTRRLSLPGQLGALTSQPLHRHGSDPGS

| SMILES | Activity [1] | hepatocyte CLint at 1 µM [2] | IC50 [3] | IC50 [4] | Cmax [5] | IC50 [6] | logD [7] | hepatocyte CLint at 1 µM [8] | Activity [9] | Activity [10] | IC50 [11] | solubility thermodynamic at 24 h [12] | bioavailability [13] | fraction unbound at 10 µM [14] | hepatocyte CLint at 1 µM [15] | fraction unbound at 10 µM [16] | fraction unbound at 10 µM [17] | fraction unbound at 10 µM [18] | EC50 [19] | hepatocyte CLint at 1 µM [20] | other results |
| --- | --- | --- | --- | --- | --- | --- | --- | --- | --- | --- | --- | --- | --- | --- | --- | --- | --- | --- | --- | --- | --- |
| CCn1c([C@@H](C)NS(=O)(=O)c2ccc(C#N)nc2)nc2cnc(C3CC3)cc21 | < 40% | 2.5 µL/min/1e6 cells | > 20 µM | > 20 µM | 21.7 µM | > 20 µM | 1.6 | 0.2 µL/min/1e6 cells | 20% | < 40% | > 20 µM | > 1000 µM | 93% | 0.19 | 1.7 µL/min/1e6 cells | 0.41 | 0.18 | 0.5 | 0.004 µM | 3.9 µL/min/1e6 cells | inhibition [21]: Active; IC50 [22]: > 20 µM; IC50 [23]: > 20 µM |
| CCn1c([C@@H](C)NS(=O)(=O)c2ccc(C#N)nc2)nc2cnc(C(F)(F)F)cc21 | < 40% | 0.3 µL/min/1e6 cells | > 20 µM | > 20 µM | 13.3 µM | > 20 µM | 1.3 | 1.2 µL/min/1e6 cells | 15% | < 40% | > 20 µM | 765 µM (≈ 325 µg/mL) | 87% | 0.24 | 2.4 µL/min/1e6 cells | 0.53 | 0.32 | 0.36 | 0.007 µM | 2.1 µL/min/1e6 cells | clearance [24]: 8 mL/min/kg; IC50 [25]: > 200 µM; inhibition [21]: Active; IC50 [22]: > 20 µM; IC50 [23]: > 20 µM |
